“And” between values parts separate entries of the source, which are not always exact repeats. Identical values can stand only once. Like-named read-outs stand apart in the source and are kept apart here. Each block holds one compound with its values, some of them ahead of it.
Columns and labels:
[1] = molecular target: T1, murine iNOS (Mus musculus, UniProt P29477); assay: Inhibition of NO production; type: biochemical; conditions: 10 μM L-arginine, unit printed in cell/text as mM
[2] = molecular target: T2, iNOS (Mus musculus, UniProt P29477); assay: Ferric difference spectral binding assay; design: species or system murine
Procedure, shortened: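 Murine iNOS (E. coli-expressed, purified), 5 μM, in 100 mM HEPES pH 7.5 with 10 μM H4B, scanned 380–500 nm against a HEPES/H4B blank. […] Test compound titrated at 0.1–1 mM final, additions kept under 5% volume. Ks from Michaelis-Menten fit of concentration vs absorbance difference (local maximum minus minimum).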

[3] = molecular target: T2, iNOS; assay: NO production measured with the Griess reagent, longer incubations; type: biochemical, murine; conditions: incubations of 1, 2, 6, 12 and 24 hours
Procedure, shortened: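 Purified murine iNOS (E. coli-expressed), 100 nM, incubated 1, 2, 6, 12 and 24 h with test compound at various concentrations, 100 μM NADPH and 10 μM H4B in 100 mM HEPES, 10% glycerol, pH 7.5. Lactate dehydrogenase added to oxidize leftover NADPH, then Griess reagents added. Nitrite/nitrate read by absorbance at 540 nm.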

[4] = molecular target: NOS; conditions: cited from earlier work
[5] = test system: Methanol oxidase (MeOX); conditions: depending on the O2 concentration; cited from earlier work
[6] = molecular target: T1, murine iNOS; assay: NO production, hemoglobin capture assay; type: biochemical
[7] = molecular target: rat nNOS (Rattus norvegicus, UniProt P29476); assay: NO production, hemoglobin capture assay; type: biochemical; conditions: for Km: NO production, 22 °C, pH 7.5
Sequence of rat nNOS (P29476 whole entry): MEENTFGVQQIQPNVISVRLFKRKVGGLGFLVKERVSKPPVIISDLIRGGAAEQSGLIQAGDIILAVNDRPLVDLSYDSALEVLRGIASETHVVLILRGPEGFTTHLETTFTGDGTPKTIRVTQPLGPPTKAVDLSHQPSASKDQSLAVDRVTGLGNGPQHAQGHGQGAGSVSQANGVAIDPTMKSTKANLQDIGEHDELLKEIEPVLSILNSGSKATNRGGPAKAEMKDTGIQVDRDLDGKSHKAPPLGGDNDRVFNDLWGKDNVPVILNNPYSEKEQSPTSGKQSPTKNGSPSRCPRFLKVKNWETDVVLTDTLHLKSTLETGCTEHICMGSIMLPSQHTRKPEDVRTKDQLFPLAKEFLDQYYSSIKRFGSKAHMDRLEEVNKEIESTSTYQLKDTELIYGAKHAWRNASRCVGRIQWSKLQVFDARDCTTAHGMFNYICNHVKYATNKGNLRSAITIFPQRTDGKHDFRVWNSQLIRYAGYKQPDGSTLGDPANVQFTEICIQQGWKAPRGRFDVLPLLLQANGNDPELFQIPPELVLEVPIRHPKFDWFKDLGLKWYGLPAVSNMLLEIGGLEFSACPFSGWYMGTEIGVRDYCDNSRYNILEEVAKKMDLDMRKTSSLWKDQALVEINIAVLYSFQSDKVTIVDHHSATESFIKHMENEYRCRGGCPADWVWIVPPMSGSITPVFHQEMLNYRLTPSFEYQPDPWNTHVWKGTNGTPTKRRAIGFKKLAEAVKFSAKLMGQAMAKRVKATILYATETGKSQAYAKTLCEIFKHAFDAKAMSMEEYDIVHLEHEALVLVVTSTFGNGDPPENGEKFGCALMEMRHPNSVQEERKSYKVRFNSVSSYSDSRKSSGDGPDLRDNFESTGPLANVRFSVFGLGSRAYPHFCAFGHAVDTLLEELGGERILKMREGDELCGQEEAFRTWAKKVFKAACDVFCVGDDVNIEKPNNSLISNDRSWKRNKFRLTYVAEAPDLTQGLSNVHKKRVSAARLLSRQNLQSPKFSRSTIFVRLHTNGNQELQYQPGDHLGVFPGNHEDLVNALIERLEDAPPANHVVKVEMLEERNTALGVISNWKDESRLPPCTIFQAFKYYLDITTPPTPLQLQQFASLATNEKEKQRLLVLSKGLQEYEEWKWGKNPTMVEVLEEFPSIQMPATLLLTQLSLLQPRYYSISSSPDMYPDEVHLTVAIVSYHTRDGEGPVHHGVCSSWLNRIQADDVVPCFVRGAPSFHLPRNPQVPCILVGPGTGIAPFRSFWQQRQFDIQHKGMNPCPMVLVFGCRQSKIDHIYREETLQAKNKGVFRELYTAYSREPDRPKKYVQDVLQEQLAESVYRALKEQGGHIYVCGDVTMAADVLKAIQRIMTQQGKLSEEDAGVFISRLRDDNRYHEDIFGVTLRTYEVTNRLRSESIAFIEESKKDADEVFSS

[8] = molecular target: T2, iNOS; assay: Substrate uncoupling: NADPH consumption versus NO production; type: biochemical, murine; conditions: 20 μM arginine, 20 μM NHA, 100 μM NMOA, 100 μM NHMA
[9] = molecular target: T2, iNOS; assay: One-carbon metabolite of [14C]-NMOA-iNOS reaction; type: biochemical, murine; conditions: MeOX/FDH conversion, scintillation counting
[10] = cited from earlier work
[11] = read-out: Ks (spectral binding constant), imidazole displacement

Compound: CN(CCC[C@H](N)C(=O)O)C(=N)NO [MHA, N^δ-methyl- N^ω-hydroxy-L-arginine]
- Ki [1]: > 10 mM
- Kd ([2]; read-out: Ks (spectral binding constant), unit printed in cell/text as mM): > 10 mM
- NO production (Griess reagent) [3]: absence of NO production

Compound: CN(CCC[C@H](N)C(=O)O)C(=N)N [dMA, N^δ-Methyl-L-arginine]
- Ki ([4]; binds weakly to the NOS active site): 1400 µM

Compound: CO [methanol]
- Km [5]: ~2000 µM

Compound: CCONC(=N)NCCC[C@H](N)C(=O)O [NEOA, N^ω-ethoxy-L-arginine]
- Kd [2, 11]: 0.12 ± 0.013 mM
- NO production (Griess reagent) [3]: absence of NO production

Compound: CONC(=N)NCCC[C@H](N)C(=O)O [NMOA, N^ω-methoxy-L-arginine]
- Kd [2, 11]: 0.122 ± 0.02 mM
- kcat [6]: 0.0783 ± 0.0217 s⁻¹
- kcat, times lower compared to NHA [6]: about 4 times
- Km ([6]; NO production, 22 °C, pH 7.5): 0.088 ± 0.008 mM
- kcat [7]: 0.03 ± 0.0083 s⁻¹
- kcat, times lower compared to NHA [7]: ~7 times
- Km [7]: 11 ± 2 µM
- NADPH:NO (moles of NADPH consumed per mole of NO formed) [8]: 8 and 8.0 ± 1.5

- One-carbon metabolite [9]: methanol
Compound: [14CH3]ONC(=N)NCCC[C@H](N)C(=O)O [[^14C]-NMOA, N^ω-[^14C]-methoxy-L-arginine]

Compound: CON(C)C(=N)NCCC[C@H](N)C(=O)O [NMMA, N^ω-methoxy-N^ω-methyl-L-arginine]
- Kd [2, 11]: 0.07 ± 0.005 mM
- NO production (Griess reagent) [3]: absence of NO production

Compound: CN(O)C(=N)NCCC[C@H](N)C(=O)O [NHMA, N^ω-hydroxy-N^ω-methyl-L-arginine]
- Kd [2, 11]: 0.034 ± 0.004 mM
- kcat [6]: 0.015 ± 0.0083 s⁻¹
- kcat, times lower compared to NHA [6]: about 18 times
- Km ([6]; NO production, 22 °C, pH 7.5): 0.034 ± 0.006 mM
- kcat [7]: 0.0167 ± 0.0033 s⁻¹
- kcat, times lower compared to NHA [7]: ~13 times
- Km [7]: 2 ± 0.4 µM
- NADPH:NO (moles of NADPH consumed per mole of NO formed) [8]: 15 and 15.0 ± 2.7

Compound: CN=C(N)NCCC[C@H](N)C(=O)O [NMA, N^ω-Methyl-L-arginine]
- kinact ([4]; inactivator of NOS): 0.07 min⁻¹
- KI (inactivation) ([4]; read-out: KI (inactivation), inactivator of NOS): 2.7 µM
- Ki ([4]; read-out: Ki (competitive inhibitor), competitive inhibitor of NOS): 0.2 µM

Compound: N=C(NO)NCCC[C@H](N)C(=O)O [NHA, N^ω-hydroxy-L-arginine, reference compound]
- Kd [2, 11]: 0.029 ± 0.004 mM
- pKa [10]: 8.5
- kcat [6]: 0.267 ± 0.033 s⁻¹
- Km ([6]; NO production, 22 °C, pH 7.5): 0.022 ± 0.005 mM
- kcat [7]: 0.217 ± 0.067 s⁻¹
- Km [7]: 5.7 ± 2.1 µM
- NADPH:NO (moles of NADPH consumed per mole of NO formed) [8]: 0.7 ± 0.3

Compound: CC(C)(C)ONC(=N)NCCC[C@H](N)C(=O)O [tBOA, N^ω-tert-butyloxy-L-arginine]
- Ki [1]: 7.4 ± 4.5 mM
- kcat [6]: 0.005 ± 0.0017 s⁻¹
- Km ([6]; unit printed in cell/text as mM): 2.7 ± 0.8 mM

Compound: c1c[nH]cn1 [imidazole, reference compound]
- Kd [2, 11]: 0.12 to 0.15 mM

Compound: N=C(N)NCCC[C@H](N)C(=O)O [arginine, L-arginine, reference compound]
- NADPH:NO (moles of NADPH consumed per mole of NO formed) [8]: 1.5

Compound: C=O [formaldehyde]
- Km [5]: 2500 µM

Source: publication PMC3678535 (Biochemistry, 2013)
